Only some compounds are listed: those with a hit (about 1.6% of all), similar ones and a draw of the others.
14-3-3 Bad inh: inhibitors of 14-3-3 zeta/Bad binding, primary screen, biochemical, TR-FRET, bovine 14-3-3 zeta | 14-3-3 protein zeta/delta (Bos taurus), P63103 | TR-FRET 14-3-3zeta/Dy647-pBad peptide displacement, 1 h | inhibition, % at 21.7 µM | 220,000 compounds, 0.71% hits | AID 781, 2007;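 active means inhibition above about 70%, limit read from the data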;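 further: 0% = full 14-3-3 plus peptide FRET controls and 100% = background without 14-3-3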
Target sequence (P63103 whole entry, looked up): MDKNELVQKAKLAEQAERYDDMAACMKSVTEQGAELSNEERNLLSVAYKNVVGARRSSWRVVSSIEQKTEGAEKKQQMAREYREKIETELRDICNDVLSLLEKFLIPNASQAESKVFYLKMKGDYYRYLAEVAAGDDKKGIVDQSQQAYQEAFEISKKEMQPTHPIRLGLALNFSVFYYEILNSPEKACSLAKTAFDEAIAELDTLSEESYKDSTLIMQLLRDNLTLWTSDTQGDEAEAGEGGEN
eIF4E 4G PPI: eIF4E–eIF4G protein interaction inhibitors, primary screen, biochemical, uHTS, TR-FRET, eIF4GI fragment; TR-FRET eIF4E-eIF4GI(517-606) binding, 2 h; AID 782, 2007; inhibition, % at 21.7 µM; Eukaryotic translation initiation factor 4E (Mus musculus) + Eukaryotic translation …; 220,000 compounds, 0.37% hits;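 further: 0% = full FRET control wells and 100% = background wells lacking eIF4GI fragment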
NCF1 inh: p47phox/p22phox peptide binding inhibitors, primary screen, biochemical, uHTS, NADPH oxidase regulatory subunit. Neutrophil cytosol factor 1 (Homo sapiens), P14598. AID 1274, 2008. 220,000 compounds, 0.53% hits. fluorescence polarization, 2 h. inhibition, % at 24.7 µM;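 further: 0% = p47phox with labelled peptide and 100% = labelled peptide alone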
p97 inhibitor: inhibitors of human p97 ATPase, primary screen, biochemical. inhibition, % at 8 µM. AID 1481, 2009. recombinant p97 ATPase, Kinase-Glo ATP luminescence, 3 h. 220,000 compounds, 0.42% hits. Transitional endoplasmic reticulum ATPase (Homo sapiens), P55072; in the data active means inhibition above about 15%;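 further: 0% = DMSO vehicle and 100% = wells lacking enzyme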
UBC9 SUMO inh: inhibitors of in vitro SUMOylation cascade, primary screen, biochemical, HTRF, uHTS. 290,000 compounds, 0.36% hits. inhibition, % at 35 µM. AID 2006, 2009. SUMO-conjugating enzyme UBC9 (Homo sapiens), P63279. HTRF SUMOylation assay, SAE1/SAE2 + UBC9; in the data active means inhibition above about 50%, passing the limit was not always enough
Target sequence (P63279 whole entry, looked up): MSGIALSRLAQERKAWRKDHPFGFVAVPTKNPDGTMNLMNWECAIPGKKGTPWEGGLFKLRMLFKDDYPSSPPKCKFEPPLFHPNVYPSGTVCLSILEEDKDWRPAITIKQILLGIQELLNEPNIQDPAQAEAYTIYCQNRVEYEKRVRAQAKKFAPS
Tb MetRS inh: T. brucei MetRS inhibitors, primary screen, biochemical, luminescence; purified T. brucei MetRS, ATP depletion, Kinase-Glo luminescence; methionyl-tRNA synthetase (Trypanosoma brucei brucei); 360,000 compounds, 0.4% hits; inhibition, % at 11.9 µM;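 active means inhibition above a per-plate cutoff of the control wells' mean inhibition plus 3 SD, cut at about 5.5% in these data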;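 further: 0% = DMSO wells median and 100% = median of wells with control inhibitor compound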
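Material: T. brucei methionyl-tRNA synthetase, purified; reagent: substrates ATP, L-methionine and bulk Escherichia coli tRNA; dosing: 11.9 µM single point; timing: 15 min plus 2 h at 25 °C; detection: luminescence of leftover ATP; evaluation: % inhibition; control set: DMSO-only wells as low control; replicates: singlicate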
Numbers without * were called inactive; nt = no result given; [ ] = another dose, or the depositor's remark.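 How the source made its calls, unless noted: active means inhibition above about 30% (limit read from the data); inactive means the rest.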

SMILES	14-3-3 Bad inh	eIF4E 4G PPI	NCF1 inh	p97 inhibitor	UBC9 SUMO inh	Tb MetRS inh
COc1ccc(OC)c(S(=O)(=O)N2CCN(c3c(C)cccc3C)CC2)c1	-1	73*	-15	-2	-3	0
CCOC(=O)c1cccc(N2C(=O)c3ccccc3S2(=O)=O)c1	4	3	81*	-5	-5	0
Clc1cccc(-c2nc3c4ccccc4ccn3c2CC2CCCCC2)c1	nt	nt	nt	nt	nt	0
N#CC(c1ccccc1)(c1ncc(C(F)(F)F)cc1Cl)N1CCOCC1 (centres undefined)	-2	-9	42*	0	-4	0
Cc1ccccc1NC1=C/C(=N\S(=O)(=O)c2cccs2)c2ccccc2C1=O	7	-14	14	11	73*	0
COc1ccc(NC(=O)N(C)[C@H]2C[C@H]3c4[nH]c5ccccc5c4CCN3C(=O)[C@H]2[C@H](C)O)cc1	nt	nt	nt	nt	nt	2
CCOC(=O)Nc1ccc(NS(=O)(=O)c2ccc(C)cc2)cc1	-13	3	-2	-6	-6	0
CCCn1c(C)cc(-c2csc(N)n2)c1C	74*	-2	-12	-2	40	0
O=c1[nH]c(/C=C/c2cccc3ccccc23)nc2ccccc12	58	24	54*	-6	19	0
COc1cc(/C=N/NC(=O)C2=NNC(=O)C2C)ccc1O (centres undefined)	-6	-7	-8	2	10	-1
CCCN(CCO)Cc1ccc(Br)cc1	84*	2	-11	2	5	-1
Cc1c(N2C(=O)c3ccc4c5c(ccc(c35)C2=O)CC4)c(=O)n(-c2ccccc2)n1C	nt	nt	11	6	56*	0
CC(=O)c1cccc(NC(=S)Nc2cccc3ccccc23)c1	nt	nt	nt	nt	95	0
COc1ccc(C(=O)CC2(C(=O)O)CCCCC2)cc1	nt	nt	nt	nt	11	1
Cc1cc(O)ccc1Nc1nc2ccccc2nc1Nc1ccc(O)cc1C	59	1	56*	14	24	0
N#Cc1cccc(S(=O)(=O)NCC(=O)NCc2ccc3c(c2)OCO3)c1	nt	nt	nt	nt	nt	0
COc1ccccc1CNC(=O)COC(=O)CCN1C(=O)C2CC=CCC2C1=O (centres undefined)	nt	nt	nt	nt	nt	0
Cc1nnc(Nc2ccc(O)cc2)[nH]c1=O	-8	1	5	2	7	1
COc1cccc(C(=O)N2CCN(C3CCC(c4ccccc4)CC3)CC2)c1 (centres undefined)	75*	6	-2	-7	15	-1
CNc1ccc([N+](=O)[O-])cc1-c1nc2ccccc2[nH]c1=O	73*	18	19	2	27	-1
COC(=O)c1ccc(NC(=O)c2ccc3nsnc3c2)cc1	nt	nt	nt	nt	-5	0
CCOC(=O)c1c(NC(=O)CC(C)C)sc(C(C)=O)c1C	-8	-4	3	-4	0	-1
CCCC(=O)c1c[nH]c(C(=O)NCc2cccnc2)c1	2	-2	-7	3	-3	0
O=C1NC(c2ccc(Br)cc2)=N/C1=C/c1ccco1	22	-6	16	2	51*	0
O[C@H]1CN(CC2CCCCC2)[C@@H](c2ccc(Cl)cc2)C[C@@H]1n1cc(C2CC2)nn1	nt	nt	nt	nt	nt	-1
SMILES	14-3-3 Bad inh	eIF4E 4G PPI	NCF1 inh	p97 inhibitor	UBC9 SUMO inh	Tb MetRS inh
Cc1ccc(S(=O)(=O)N2[C@H](CC(=O)c3ccc(F)cc3)OC[C@@H]2C)cc1	nt	nt	nt	nt	nt	0
COc1ccc(NC(=O)c2cc(-c3sc(NC(=O)c4ccccc4)nc3C)n(-c3ccc(Br)cc3)n2)cc1	nt	nt	nt	nt	nt	-1
O=C1NC(=O)C2(CCCc3c([N+](=O)[O-])cccc32)N1 (centres undefined)	nt	nt	nt	nt	nt	0
Cn1c(N/N=C2\CCCc3ccccc32)nc2c1c(=O)n(Cc1ccc(F)cc1)c(=O)n2C	96*	25	8	1	5	-1
CC(C)NC(=O)NC(=O)CN1c2cccc3cccc(c23)S1(=O)=O	nt	nt	nt	nt	32	0
Cc1nn2c(N)c(C#N)cnc2c1-c1ccc(Cl)cc1	0	-8	-11	5	13	-1
O=C(/C=C/c1ccco1)c1ccccc1O	-4	82*	-5	3	9	0
Cc1ccc(C)c(-c2nc3ccc(N)cc3[nH]2)c1	-14	-3	-13	3	50*	0
CCn1c2ccccc2c2nc3cc(S(=O)(=O)N4CCOCC4)ccc3nc21	33	48*	-4	-4	28	0
CCCc1c(Cc2cccc(F)c2)ncn1Cc1cccc(-c2ccccc2)c1	nt	nt	nt	nt	nt	0
CN(C)CCOCCOc1ccccc1-c1ccccc1	87*	3	-5	11	13	0
COc1ccc(NC(=O)Cn2ncn3nc(-c4ccc(OC)cc4)cc3c2=O)cc1	nt	nt	nt	nt	31	0
CO[C@H]1C=CO[C@@]2(C)Oc3c(C)c(O)c4c(O)c(c(C=NN5CCN(C6CCCC6)CC5)c(O)c4c3C2=O)NC(=O)C(C)=CC=C[C@H](C)[C@H](O)[C@@H](C)[C@@H](O)[C@@H](C)[C@H](OC(C)=O)[C@@H]1C	-5	-4	-10	-4	52*	nt
O=c1cnnc(N/N=C/c2c[nH]c3ccccc23)[nH]1	-6	-5	99*	2	6	0
Cc1ccc(CNc2cccnc2)cc1	nt	nt	nt	nt	5	-1
CC(C)(C)NC(=O)c1ccc2nsnc2c1	90*[fluorescence artefact?]	5	-11	4	-3	0
O=c1oc2ccc3ccccc3c2cc1-c1nnc(-c2cccs2)o1	1	-2	7	2	23	-1
C[C@@H](NC(=O)c1[nH]cnc1C(=O)Nc1cccc(Cl)c1)c1ccccc1	nt	nt	nt	nt	nt	0
CCCC(CCC(=O)Nc1ccn(-c2ccccc2)n1)C(=O)O (centres undefined)	1	0	5	-1	18	0
COc1ccc(N=c2ssnc2Cl)cc1	29	30*	13	-4	8	0
O=C(N/N=C/c1ccncc1)c1cc([N+](=O)[O-])cc([N+](=O)[O-])c1O	89*	13	1	6	24	0
C=CCOC(=O)c1cc(-c2ccc(/C=C3\C(=O)NC(=O)C(C#N)=C3C)o2)ccc1Cl	92*[fluorescence artefact?]	60*[fluorescence artefact?]	39*	5	38	1
Cc1ccccc1C(=O)Nc1cccc(C(=O)N/N=C/c2cc(Cl)cc([N+](=O)[O-])c2O)c1	-9	36*	-17	1	nt	0
CCOc1cc(CN2CCSCC2)ccc1O	74*	1	2	0	-1	-1
Nc1c(C(=O)Nc2nc3ccccc3s2)sc2nc(-c3cccs3)ccc12	96*[fluorescence artefact?]	13	-58	8	7	0
Cn1c2ccccc2c2cc(/C=N/NC(=O)c3cc(O)ccc3O)ccc21	nt	nt	nt	nt	58*	1
N#Cc1cnn2c(-c3ccccc3)ccnc12	-4	2	-1	8	50*	0
